# High-throughput results: PubChem BioAssay, Broad Institute
# FN deposition inh – inhibitors of fibronectin matrix deposition, primary screen, AH1F cells, Alexa488-fibronectin fluorescence, plate reader | AID 743247, 2014 | inhibition, % at 12.6 µM | AH1F fibroblasts, overnight | actives 0.086% (n = 350,000);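 active = mean inhibition across replicates of 30% or more, regardless of how many single replicates reach that level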;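 note: positive control wells lacked labelled fibronectin entirely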
#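 Material – AH1F fibroblast monolayer, labelled fibronectin deposition · Reagent – labelled fibronectin 24 nM · Timing – 1 h adhesion, overnight exposure · Measured by – fluorescence at 485 nm excitation, 525 nm emission · Read-out – inhibition of fibronectin deposition signal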
# F508del corr – F508del CFTR correction, initial screen, CFBE line, single point; activity (quench increase), % at 7.58 µM; CFBE cells, YFP halide quenching; stimulated with forskolin plus potentiator P3; % fluorescence drop versus neutral controls; actives 0.36% (n = 350,000); AID 720511, 2013;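 active = mean added fluorescence quench of at least 8% versus neutral control, with both replicates also reaching 8%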;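 note: cells transiently co-express mutant CFTR-F508del with the halide-sensitive YFP; corrector assay measuring rescue of mutant channel to the surface after 24 h compound exposure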
# Cneo AK release – Cryptococcus neoformans cell lysis inducers, primary screen, AK release luminescence, single concentration; C. neoformans lysis, adenylate kinase release luminescence, 4 h; normalised: neutral wells 0, clomiphene wells 100; lysis activity, % at 15 µM; actives 0.2% (n = 360,000); AID 651654, 2012;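 active = mean lysis activity across replicates of at least 80%, whatever share of replicates individually reach that level; inactive = mean lysis activity below 80%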
#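 Material: C. neoformans cells; Schedule: 4 h static compound exposure, 37 °C, read 1 h post-reagent; Measured by: adenylate kinase release luminescence; Read-out: signal increase indicating cell lysis; Controls: Clomiphene as positive lysis control.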
# PGC1a acetyl inh – inhibitors of PGC1a acetylation signal, primary screen, cell-based, U2OS, AlphaScreen, inhibitor mode. AID 651687, 2012. inhibition, % at 15.6 µM. AlphaScreen anti-acetyl-lysine; with virally co-expressed GCN5 acetyltransferase. actives 0.17% (n = 350,000);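 active = every replicate shows inhibition of at least 40%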;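 note: 0% = neutral control wells and 100% = positive control wells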
# XiGFP reactiv – activators of inactive X chromosome reactivation, primary screen, imaging, XiGFP fibroblasts, GFP high-content imaging, set 2 | XiGFP mouse fibroblasts, % GFP-positive cells imaging, 3 d; cells co-treated with 5-aza-dC sensitizer; scaled so ellipticine positive control = 100% | activation, % at 7.58 µM | actives 0.055% (n = 360,000) | AID 743238, 2013;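 active = mean normalized replicate activation at least 10% and every replicate at or above 10%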;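 note: 0% = median of on-plate neutral control wells and 100% = ellipticine 6 µM median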
#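 Assay system – SV40-immortalized XiGFP fibroblast cells, line 68-5-11 · Buffer or medium – DMEM supplemented with 5-aza-dC as sensitizing agent · Dosing – one concentration, pinned · Benchmarks – positive control ellipticine, 6 µM final · Times – 3 days compound exposure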
# DENV2 CPE – inhibitors of DENV2 cytopathic effect, primary screen, cell-based, plate reader, single concentration; DENV2-infected cells, cytopathic effect rescue; actives 1.7% (n = 350,000); CPE inhibition, % at 9.99 µM; in the data active = CPE inhibition above about 20%, passing the limit was not always enough; tested in BHK-21 cells;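 note: 0% = median of neutral control wells and 100% = median of positive control wells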
# The depositor's hits bear a star; ? = inconclusive; . = no result shown; ! = a repeat was not active. Rows were chosen to be rich in hits. Some 1.9% of all compounds tested hit in one or more screens of this group.
SMILES,FN deposition inh,F508del corr,Cneo AK release,PGC1a acetyl inh,XiGFP reactiv,DENV2 CPE
O=C(C[C@H]1CC[C@H]2[C@@H](COC[C@H](O)CN2C(=O)Cc2ccccc2)O1)NC1CCC1,-11,4,1,-1,0,38*
CC(C)Cc1cc(CNC(=O)C2CCC(=O)N(CCc3cccc(F)c3)C2)on1 (configuration not stated),-3,1,.,-2,0,3
C[C@@H]1CN([C@H](C)CO)S(=O)(=O)c2ccc(Br)cc2O[C@H]1CN(C)Cc1ccccc1,.,-2,3,-17,-1,-25
C[C@@H]1CN([C@H](C)CO)C(=O)c2cc(NC(=O)C3CC3)ccc2O[C@H]1CN(C)C(=O)Nc1ccc(F)cc1,.,1,0,-7,0,0
COc1ccc(S(=O)(=O)N(C)C[C@H]2Oc3ccc(NC(=O)Nc4ccc5c(c4)OCO5)cc3CC(=O)N([C@@H](C)CO)C[C@@H]2C)cc1,-7,-5,1,6,0,97*
Cc1ccc(CNCc2cc(Cl)ccc2O)cc1,9,0,-5,16,0,88*
Cc1c(C)c2c(OCC(=O)N3CCC(O)CC3)cc3c(c2oc1=O)CCC(C)(C)O3,.,9.2*,-8,-8,.,47*
Cc1cc(C(=O)CSc2ncnc3ccccc23)c(C)n1C1CC1,-1,2,1,0,0,28*
O=C(Nc1ccccc1F)N1CCCCN2[C@H](CO)[C@@H](c3ccc(-c4cccnc4)cc3)[C@@H]2C1,.,0,-2,-6,0,-2
CCC(=O)N1CC2(C1)[C@H](c1ccccc1)[C@@H](CO)N2CC1CCCC1,-2,-1,.,.,0,?
COc1ccc(CCC(C)NCc2cc(OC)cc(OC)c2)cc1 (configuration not stated),9,1,2,-18,0,-2
COCCNC(=O)C[C@H]1C=C[C@@H](NS(=O)(=O)c2ccc(C)cc2)[C@H](CO)O1,-12,2,93*,0,0,-4
O=C(N[C@@H]1C=C[C@H](CC(=O)N2CCc3ccccc3C2)O[C@@H]1CO)C1CCC1,10,-1,.,3,0,98*
O=C(NNC(=O)C12CC3CC(CC(C3)C1)C2)c1cccc([N+](=O)[O-])c1,-10,-2,-1,9,1,20*
Cc1noc(C)c1NC(=O)Nc1ccc2c(c1)CC(=O)N([C@@H](C)CO)C[C@H](C)[C@H](CN(C)C(=O)Nc1ccc(F)cc1)O2,.,1,-3,-1,0,?
C[C@H]1CCCCO[C@@H](CN(C)C(=O)Nc2ccc(C(F)(F)F)cc2)[C@@H](C)CN([C@@H](C)CO)C(=O)c2cc(NC(=O)Nc3ccc4c(c3)OCO4)ccc2O1,-3,8.1*,3,-7,0,-4
COc1ccc(/C=N/NC(=O)c2cc3cc(OC)c(OC)cc3[nH]2)cc1,15,.,-5,-8,0,6
COc1ccc(C(=O)OCC(=O)Nc2nnc(-c3ccccc3)o2)cc1,1,-9,-3,7,0,-8
C[C@@H]1CCCCO[C@H](CN(C)S(=O)(=O)c2cccs2)[C@@H](C)CN([C@H](C)CO)C(=O)c2cc(NC(=O)c3ccccc3)ccc2O1,.,1,6,0,0,14
CC[C@]12c3[nH]c4ccccc4c3CCN1C(=O)C(CC(=O)NCCc1ccccn1)C[C@@H]2C(=O)N1CCN(C(=O)c2ccco2)CC1 (some centres not stated),-2,-1,-1,.,0,-1
O=C([C@H]1[C@H](CO)[C@H]2Cn3c(cccc3=O)[C@@H]1N2Cc1cccc(Cl)c1)N1CCCCC1,.,0,-3,.,0,34*
CN(C)CC(=O)Nc1ccc2c(c1)[C@H]1C[C@@H](CC(=O)NCc3ccccc3F)O[C@@H](CO)[C@H]1O2,-8,-1,2,-4,0,?
